Data on two molecules can be found in ChEMBL document CHEMBL4311940, “Design, Synthesis, and Biological Evaluation of 4-Methyl Quinazoline Derivatives as Anticancer Agents Simultaneously Targeting Phosphoinositide 3-Kinases and Histone Deacetylases” (J Med Chem, 2019).

Activity calls are given as the source filed them. The rule behind the calls is not given here.

For series [1], the species on record is Homo sapiens. In words: Inhibition of PI3K in human HCT116 cells assessed as reduction in AKT phosphorylation at S473 residue at 0.02 to 0.5 uM after 16 hrs by Western blot analysis. It counts as cell-based. In outline:
(§1)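 Immunoblot of HCT116 lysates (RIPA). 40 μg protein per lane on 10−12% SDS-PAGE, transferred to nitrocellulose, blocked 0.5 h in 5% milk/TBST. Primary antibodies 1:1000 overnight at 4 °C, secondary 1:1000 for 1 h, bands visualized by enhanced ECL.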
A general note: In western blotting, separated proteins are transferred to a membrane and probed.

Series [2] has as its target Protein deacetylase HDAC6 (Homo sapiens, UniProt Q9UBN7). In words: Inhibition of HDAC6 (unknown origin) using Ac-peptide as substrate preincubated for 15 mins followed by substrate addition and measured after 1 hr.
The target in another series is Histone deacetylase 2 (Homo sapiens, UniProt Q92769). In words: Inhibition of recombinant human full length HDAC2 expressed in baculovirus infected Sf9 insect cells using Ac-peptide as substrate preincubated for 15 mins followed by substrate addition and measured after 1 hr. In outline: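 Recombinant HDAC isoforms mixed with serially diluted compound in assay buffer for 15 min at room temperature. Ac-peptide substrate then added and incubated 1 h at room temperature. Signal read on a plate reader; IC50 by curve fitting.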
Histone deacetylase 2, sequence (Q92769 whole entry, canonical isoform): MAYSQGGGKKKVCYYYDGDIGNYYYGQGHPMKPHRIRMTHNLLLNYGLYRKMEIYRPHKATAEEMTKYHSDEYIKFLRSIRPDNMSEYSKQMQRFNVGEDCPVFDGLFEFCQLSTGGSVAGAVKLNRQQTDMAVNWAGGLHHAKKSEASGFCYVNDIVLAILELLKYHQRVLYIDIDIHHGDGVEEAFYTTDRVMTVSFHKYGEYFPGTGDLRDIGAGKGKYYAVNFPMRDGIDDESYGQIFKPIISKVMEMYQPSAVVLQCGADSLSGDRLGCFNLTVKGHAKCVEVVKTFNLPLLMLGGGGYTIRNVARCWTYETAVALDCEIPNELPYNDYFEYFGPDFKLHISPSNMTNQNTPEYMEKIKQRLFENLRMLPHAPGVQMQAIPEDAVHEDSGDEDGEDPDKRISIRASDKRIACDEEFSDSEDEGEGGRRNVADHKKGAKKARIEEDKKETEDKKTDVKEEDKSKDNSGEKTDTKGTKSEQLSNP

Series [3] deals with Phosphatidylinositol 4,5-bisphosphate 3-kinase catalytic subunit beta isoform (Homo sapiens, UniProt P42338). As to the kind of experiment: Inhibition of recombinant human PIK3CB using PIP2 as substrate incubated for 1 hr by ADP-glo assay. The essentials: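 Recombinant PI3Kβ, -γ or -δ, serially diluted compound, PIP2 substrate and ATP combined in kinase buffer. Incubated 1 h at room temperature in the dark, then stopped with ADP-Glo reagent. Luminescence read after kinase detection reagent; IC50 by curve fitting.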
Phosphatidylinositol 4,5-bisphosphate 3-kinase catalytic subunit beta isoform, sequence (P42338 whole entry, canonical isoform): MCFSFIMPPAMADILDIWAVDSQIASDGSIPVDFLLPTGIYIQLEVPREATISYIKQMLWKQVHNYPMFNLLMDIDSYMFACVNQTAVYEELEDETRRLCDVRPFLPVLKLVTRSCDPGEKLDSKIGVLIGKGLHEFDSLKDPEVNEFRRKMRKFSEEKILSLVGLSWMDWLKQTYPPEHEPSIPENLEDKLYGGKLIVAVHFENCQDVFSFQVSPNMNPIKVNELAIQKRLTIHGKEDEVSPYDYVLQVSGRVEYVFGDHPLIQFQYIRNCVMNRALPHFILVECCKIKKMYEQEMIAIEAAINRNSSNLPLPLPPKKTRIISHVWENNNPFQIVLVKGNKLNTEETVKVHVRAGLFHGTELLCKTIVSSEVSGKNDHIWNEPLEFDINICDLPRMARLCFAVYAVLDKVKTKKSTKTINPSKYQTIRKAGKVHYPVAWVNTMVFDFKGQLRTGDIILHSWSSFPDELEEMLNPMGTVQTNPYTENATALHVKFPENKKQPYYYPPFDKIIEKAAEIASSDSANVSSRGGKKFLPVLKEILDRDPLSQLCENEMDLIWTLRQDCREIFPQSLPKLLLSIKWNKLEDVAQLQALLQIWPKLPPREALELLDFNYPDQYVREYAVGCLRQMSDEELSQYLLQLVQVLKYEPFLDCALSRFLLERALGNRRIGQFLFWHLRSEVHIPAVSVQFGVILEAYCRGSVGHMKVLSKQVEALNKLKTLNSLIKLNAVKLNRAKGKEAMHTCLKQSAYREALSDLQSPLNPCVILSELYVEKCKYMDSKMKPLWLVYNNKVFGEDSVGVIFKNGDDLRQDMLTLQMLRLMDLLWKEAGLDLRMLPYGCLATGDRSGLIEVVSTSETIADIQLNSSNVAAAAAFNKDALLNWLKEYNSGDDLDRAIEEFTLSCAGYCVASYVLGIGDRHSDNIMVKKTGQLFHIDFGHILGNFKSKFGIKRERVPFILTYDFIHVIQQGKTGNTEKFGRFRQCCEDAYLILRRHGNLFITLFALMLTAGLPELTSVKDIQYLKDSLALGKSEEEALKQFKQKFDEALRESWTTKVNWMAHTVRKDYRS
(ADP-Glo first removes unused ATP, then detects ADP through luciferase.)

Series [4] deals with PI3-kinase p110-delta/p85-alpha (Homo sapiens, UniProt O00329). In words: Inhibition of recombinant human His-tagged PIK3CD/PIK3R1 expressed in baculovirus expression system using PIP2 as substrate incubated for 1 hr by ADP-glo assay.
The species named for series [5] is Homo sapiens. In words: Selectivity ratio, ratio of IC50 for recombinant human PI3Kalpha to recombinant human His-tagged PIK3CD/PIK3R1 expressed in baculovirus expression system.
The species named for series [6] is Homo sapiens. In words: Inhibition of PI3K in human HCT116 cells assessed as reduction in AKT phosphorylation at T308 residue at 0.02 to 0.5 uM after 16 hrs by Western blot analysis. In kind it is cell-based. In outline:
as §1

For series [7], the target named is T1, Histone deacetylase (Homo sapiens) (UniProt Q13547+O15379+Q9UBN7+Q92769+Q9UQL6+Q8WUI4+Q9BY41+Q96DB2+P56524+Q9UKV0+Q969S8). In words: Inhibition of HDAC in human HCT116 cells assessed as increase in acetylated histone H3 levels after 16 hrs by Western blot analysis. In kind it is cell-based. In outline:
(§2)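 HCT116 cells lysed in RIPA after washes in cold PBS. 40 μg protein run on 10−12% SDS-PAGE and transferred to nitrocellulose. Membrane blocked in 5% milk/TBST for 0.5 h, primary antibodies 1:1000 overnight at 4 °C, secondary 1:1000 for 1 h, ECL detection.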

In series [8] the target is T1, Histone deacetylase (Homo sapiens). In words: Inhibition of HDAC in human HCT116 cells assessed as increase in acetylated p53 levels after 16 hrs by Western blot analysis. It counts as cell-based. In outline:
as §2

The nature of series [9]: Mutagenicity in Salmonella typhimurium TA100 at 5 to 500 ug/plate in absence of s9 mix by Ames test. In kind it is toxicity. As to conditions: salmonella enterica subsp. enterica serovar typhimurium. The essentials:
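Plate incorporation method at 5, 50 and 500 μg/plate, with and without S9 activation. At least three plates per dose, incubated 72 h at 37 °C, revertants counted. Mean revertants compared with vehicle and positive controls.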

Series [10] is described as follows: Selectivity index, ratio of IC50 for human LO2 cells to IC50 for human HCT116 cells. As to conditions: LO2 cells and HCT116 cells, read-out: Ratio IC50. It counts as toxicity. The essentials:
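Ratio of IC50s from the MTT assay: PBMC or LO2 cells versus HCT116. Cells seeded at 2000/well, attached overnight at 37 °C, treated 96 h, MTT 4 h, formazan dissolved in DMSO, A570.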

The species entered for series [11] is Homo sapiens. In words: Inhibition of PI3K in human HCT116 cells assessed as reduction in AKT phosphorylation at S473 residue at 0.5 to 5 uM after 16 hrs by Western blot analysis. It counts as cell-based. In outline:
as §1

The target of series [12] is Phosphatidylinositol 4,5-bisphosphate 3-kinase catalytic subunit gamma isoform (Homo sapiens, UniProt P48736). In words: Binding affinity to wild-type human partial length PIK3CG (S144 to A1102 residues) expressed in mammalian expression system assessed as residual binding level at 1 uM by Kinomescan method relative to control. In outline: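 Kinomescan binding screen at 1 μM across 97 kinases.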
Phosphatidylinositol 4,5-bisphosphate 3-kinase catalytic subunit gamma isoform, sequence (P48736 whole entry, looked up, the tested form may be a part, canonical isoform): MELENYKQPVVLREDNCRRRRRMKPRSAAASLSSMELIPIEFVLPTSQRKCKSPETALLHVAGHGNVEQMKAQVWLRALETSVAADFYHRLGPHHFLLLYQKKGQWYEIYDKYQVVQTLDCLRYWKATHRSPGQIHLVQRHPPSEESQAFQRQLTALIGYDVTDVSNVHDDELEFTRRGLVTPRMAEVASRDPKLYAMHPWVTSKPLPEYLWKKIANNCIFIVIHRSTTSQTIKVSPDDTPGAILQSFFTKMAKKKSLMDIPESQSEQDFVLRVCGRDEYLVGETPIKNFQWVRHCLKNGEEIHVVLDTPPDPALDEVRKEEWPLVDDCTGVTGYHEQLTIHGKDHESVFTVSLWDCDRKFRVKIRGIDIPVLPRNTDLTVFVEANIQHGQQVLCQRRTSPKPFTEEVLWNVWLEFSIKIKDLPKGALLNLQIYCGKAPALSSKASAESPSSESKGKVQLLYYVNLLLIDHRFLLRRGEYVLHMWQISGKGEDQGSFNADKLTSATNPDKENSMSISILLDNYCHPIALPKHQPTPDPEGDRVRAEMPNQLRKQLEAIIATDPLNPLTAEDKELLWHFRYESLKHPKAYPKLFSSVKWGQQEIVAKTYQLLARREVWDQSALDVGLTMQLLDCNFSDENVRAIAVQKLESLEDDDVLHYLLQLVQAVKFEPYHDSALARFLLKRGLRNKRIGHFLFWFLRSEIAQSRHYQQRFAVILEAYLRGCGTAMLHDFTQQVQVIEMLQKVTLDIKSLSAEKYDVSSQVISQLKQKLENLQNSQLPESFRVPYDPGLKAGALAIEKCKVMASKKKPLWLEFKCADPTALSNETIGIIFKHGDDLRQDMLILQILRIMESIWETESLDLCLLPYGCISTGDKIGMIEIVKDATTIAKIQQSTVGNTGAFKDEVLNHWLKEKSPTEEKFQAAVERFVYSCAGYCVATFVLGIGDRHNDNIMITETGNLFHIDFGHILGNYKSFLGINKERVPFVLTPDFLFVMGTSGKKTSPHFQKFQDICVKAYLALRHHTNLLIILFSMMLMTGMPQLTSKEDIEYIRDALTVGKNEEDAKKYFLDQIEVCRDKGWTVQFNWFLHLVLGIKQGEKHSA

The species named for series [13] is Homo sapiens. As to the kind of experiment: Inhibition of PI3K in human HCT116 cells assessed as reduction in AKT phosphorylation at T308 residue at 0.5 to 5 uM after 16 hrs by Western blot analysis. It counts as cell-based. In outline:
as §1

The species named for series [14] is Homo sapiens. As to the kind of experiment: Inhibition of HDAC/PI3K in human HCT116 cells assessed as increase in cleaved caspase-3 level at 0.5 to 5 uM after 16 hrs by Western blot analysis. In kind it is cell-based. In outline: as §1
A short description of series [15]: Half life in mouse plasma at 0.02 mM by LC/MS analysis. In kind it is ADME, cell-free. In outline:
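Spiking solution of 0.02 mM compound, 0.05 mM sodium phosphate, 0.5% BSA prewarmed 5 min at 37 °C, mixed with prewarmed mouse plasma; quenched with acetonitrile at time points; LC/MS; T1/2 = 0.693/K from ln(concentration) vs time.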

The test system of the next series is HCT-116. In words: Antitumor activity against human HCT116 cells xenografted in athymic nude BALB/c mouse assessed as tumor growth inhibition at 150 mpk, po measured 2 times every week relative to control. It counts as functional. As to conditions: HCT-116, po, read-out: TGI. The essentials: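 Female BALB/c-nu/nu mice, 6–8 weeks, given 2 × 10^6 HCT116 cells in 0.2 mL saline s.c. right flank; randomized at 100–200 mm3. Daily oral dosing in 0.5% cmc with Tween 80; vehicle controls.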

Series [16] has as its system Mus musculus. As to the kind of experiment: In vivo inhibition of PI3K in tumor of human HCT116 cells xenografted in athymic nude BALB/c mouse assessed as reduction in phosphorylated AKT expression at S473 residue by DAB staining based immunohistochemistry method. It counts as functional, organism-based. In outline: (§3)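 HCT116 xenograft tumors from treated and vehicle mice stained immunohistochemically for Ki67, acetyl-H3 and p-AKT(S473) (200×); integrated optical density quantified; mean ± SEM, n = 5−7, one-way ANOVA versus vehicle.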

The test system of series [17] is Mus musculus. In words: In vivo inhibition of HDAC in tumor of human HCT116 cells xenografted in athymic nude BALB/c mouse assessed as increase in acetylated histone-H3 expression by DAB staining based immunohistochemistry method. It counts as functional, organism-based. The essentials:
as §3

Series [18] relates to HGC-27. As to the kind of experiment: Antitumor activity against human HGC27 cells xenografted in athymic nude BALB/c mouse assessed as tumor growth inhibition at 100 mpk, po measured 2 times every week. As to conditions: HGC-27, po, read-out: TGI. It counts as functional. Background: Xenograft models place foreign cells or tissue in a host animal.
For series [19], the system named is HGC-27. In words: Antitumor activity against human HGC27 cells xenografted in athymic nude BALB/c mouse assessed as tumor growth inhibition at 200 mpk, po measured 2 times every week. It counts as functional. As to conditions: HGC-27, po, read-out: TGI. The essentials:
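HGC-27 xenograft: 2 × 10^6 cells in 0.2 mL saline s.c. right flank of female BALB/c-nu/nu mice (6–8 weeks); randomized at 100–200 mm3. Oral dosing in 0.5% cmc with Tween 80, intraperitoneal in saline; vehicle given orally daily.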

Protein deacetylase HDAC6, sequence (Q9UBN7 whole entry, canonical isoform): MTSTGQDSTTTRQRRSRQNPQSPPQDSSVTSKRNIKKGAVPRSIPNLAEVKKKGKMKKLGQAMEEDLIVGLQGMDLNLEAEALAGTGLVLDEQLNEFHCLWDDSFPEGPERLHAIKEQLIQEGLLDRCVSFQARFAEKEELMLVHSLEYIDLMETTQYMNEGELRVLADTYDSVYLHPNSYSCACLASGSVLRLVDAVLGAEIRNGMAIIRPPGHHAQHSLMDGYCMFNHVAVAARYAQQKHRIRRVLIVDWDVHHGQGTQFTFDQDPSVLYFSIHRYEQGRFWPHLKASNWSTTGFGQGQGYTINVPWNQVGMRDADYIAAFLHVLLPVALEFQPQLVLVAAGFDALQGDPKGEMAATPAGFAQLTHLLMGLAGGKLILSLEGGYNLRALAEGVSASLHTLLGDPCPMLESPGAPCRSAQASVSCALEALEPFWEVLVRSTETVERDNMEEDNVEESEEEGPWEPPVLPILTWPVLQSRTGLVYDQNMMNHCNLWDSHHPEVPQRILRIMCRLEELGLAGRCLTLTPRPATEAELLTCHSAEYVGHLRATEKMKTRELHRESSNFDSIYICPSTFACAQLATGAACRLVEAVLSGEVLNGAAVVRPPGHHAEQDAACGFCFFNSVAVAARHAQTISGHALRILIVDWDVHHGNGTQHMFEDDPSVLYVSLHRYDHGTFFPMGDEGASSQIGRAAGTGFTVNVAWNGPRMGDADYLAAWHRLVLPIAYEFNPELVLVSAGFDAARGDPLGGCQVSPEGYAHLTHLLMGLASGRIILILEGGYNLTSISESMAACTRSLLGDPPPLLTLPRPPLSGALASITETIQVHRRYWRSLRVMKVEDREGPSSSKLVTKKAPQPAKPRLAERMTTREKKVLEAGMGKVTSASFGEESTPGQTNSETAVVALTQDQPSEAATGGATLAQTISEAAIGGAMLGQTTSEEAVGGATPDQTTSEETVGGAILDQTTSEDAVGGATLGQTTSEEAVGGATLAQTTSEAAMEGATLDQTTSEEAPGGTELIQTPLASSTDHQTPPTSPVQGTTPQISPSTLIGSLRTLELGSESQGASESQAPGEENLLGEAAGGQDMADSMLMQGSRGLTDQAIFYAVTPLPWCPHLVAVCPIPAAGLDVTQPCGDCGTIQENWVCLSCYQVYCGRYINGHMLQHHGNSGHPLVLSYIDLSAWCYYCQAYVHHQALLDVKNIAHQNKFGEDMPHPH

As a reminder, the IC50 is the concentration that gives 50% inhibition. Turning to `COc1ccc(-c2cc(OCCN(C)c3ncc(C(=O)NO)cn3)c3ncnc(C)c3c2)cn1`, the inhibition result in the series filed under Homo sapiens [1] and in the series listed under Homo sapiens [6] was “Active” each time. Besides, the IC50 came to 17 nM in series [2], 3.4 nM at Histone deacetylase 2, 279 nM in series [3] and 29 nM in series [4]. The Ratio IC50 in the series filed under Homo sapiens [5] is greater than 5. Besides, the inhibition result in series [7] and in series [8] was “Dose-dependent effect” each time. Moreover, in series [9], the Activity entry is reported as “Non-Toxic”. For the same molecule, the selectivity ratio in series [10] is 1430.
In general, half-life refers to the time in which the quantity being followed falls by half. On to `COc1ncc(-c2cc(OCCCCCCC(=O)NO)c3ncnc(C)c3c2)cc1F`, for which the inhibition result in the series filed under Homo sapiens [11], in the series listed under Homo sapiens [13] and in the series filed under Homo sapiens [14] was “Active” each time. Further, the Activity in [12] is 1.4%; in series [9], “Non-Toxic”. The IC50 on Histone deacetylase 2 was 3 nM; in series [3], 101 nM. For the same molecule, the half-life at 20 µM in [15] was 1.2 h. For the same molecule, the inhibition in vivo at 150 mg/kg in the series on HCT-116 was found to be 45.8%. Besides, the inhibition entry with Mus musculus [16] and in the series with Mus musculus [17] was “Dose-dependent effect” in each case. Moreover, the inhibition in vivo at 100 mg/kg in the series on HGC-27 [18] was 15.2%. Moreover, in the series on HGC-27 [19], the inhibition in vivo at 200 mg/kg was found to be 45.9%.
